Bioassay records as filed in PubChem.
RGS4 block = inhibitors of human RGS4 | 310,000 tested, 0.45% active | B-score at 10 µM | HEK293 M3R/RGS4 inducible, Fluo-4 calcium flux; stronger effect = higher value; triggered by carbachol at its EC20 | AID 463165 | P49798;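 active = B-score, a plate-corrected calcium signal, over three deviations above library mean, with baseline fluorescence within five deviations of library mean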;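 also: RGS4 expression induced by doxycycline in cells with stable M3 receptor; B-score is computed from the integrated fluorescence ratio over baseline after carbachol; higher B-score means a larger calcium signal and so more RGS4 inhibition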
Target sequence (P49798 whole entry, looked up): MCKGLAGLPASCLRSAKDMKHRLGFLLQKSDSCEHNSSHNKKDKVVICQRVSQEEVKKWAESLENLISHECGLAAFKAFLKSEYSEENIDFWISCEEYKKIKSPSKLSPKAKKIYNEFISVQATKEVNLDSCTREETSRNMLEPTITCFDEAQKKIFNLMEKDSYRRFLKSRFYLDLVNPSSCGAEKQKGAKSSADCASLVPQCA
MrgX1 agonist = agonists of human MrgX1 receptor; MrgX1-HEK293 cells, Fluo-4 calcium fluorescence, agonist mode; stronger effect = higher value; Q96LB2; 310,000 tested, 0.44% active; AID 588627; B-score at 10 µM;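 active = calcium response B-score plate-corrected fluorescence ratio at least 3 library SD, with starting fluorescence B-score inside 5 SD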
Target sequence (Q96LB2 whole entry, looked up): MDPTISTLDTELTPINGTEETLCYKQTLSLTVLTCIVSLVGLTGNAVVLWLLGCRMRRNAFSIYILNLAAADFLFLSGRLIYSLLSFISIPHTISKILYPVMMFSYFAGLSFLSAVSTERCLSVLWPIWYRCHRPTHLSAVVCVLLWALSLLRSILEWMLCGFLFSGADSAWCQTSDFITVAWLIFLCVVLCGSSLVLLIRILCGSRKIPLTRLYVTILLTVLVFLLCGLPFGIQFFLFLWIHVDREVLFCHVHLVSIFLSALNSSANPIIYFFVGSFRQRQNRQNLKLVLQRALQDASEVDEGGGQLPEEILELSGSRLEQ
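Material: HEK293 cells stably expressing human MrgX1 receptor | Quantity: 15,000 cells per well | Times: Cells plated overnight, dye loaded 0.5 h 37 °C, 0.5 h room temperature | Measured by: Kinetic Fluo-4 NW fluorescence of intracellular calcium | Control set: Positive and negative controls per plate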
MrgX1 PAM = human MrgX1 positive allosteric modulation, primary screen. B-score at 10 µM. MrgX1-HEK293, Fluo-4 calcium flux, FDSS; stronger effect = higher value. 310,000 tested, 0.63% active;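 active = plate-corrected calcium response at least 3 library SD above typical, normal starting fluorescence, not activating the receptor alone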;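 also: compound read alongside a low EC10 to EC30 dose of BAM8-22 agonist; peak minus trough fluorescence over baseline measured at the second addition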
MrgX1 antagonist = blocks BAM8-22 activation of human MrgX1 receptor; Q96LB2; B-score at 10 µM; MRGX1-HEK293 calcium flux, Fluo-4, BAM8-22 antagonism; stronger effect = lower value; 310,000 tested, 1.3% active;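 active = calcium-response B-score plate-corrected more than 3 library SD below zero, starting fluorescence within 5 deviations, no agonist response on first addition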;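 also: peak minus trough fluorescence over baseline after final BAM8-22 challenge near maximal dose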
RGS4 pot = RGS4 potentiation or activation. B-score at 10 µM. AID 463111. 310,000 tested, 0.92% active. HEK293 M3R/inducible RGS4, carbachol calcium flux Fluo4; stronger effect = lower value;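 active = B-score of the integrated calcium signal more than 4 SD below the library mean, with starting fluorescence not abnormally high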;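 also: negative B-score means reduced calcium response which marks RGS4 activation or potentiation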
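Test system: HEK293 cells with stable M3R and inducible RGS4; also added: carbachol at ECmax as muscarinic agonist stimulus; schedule: dye loading 30 min 37 °C, buffer rest 30 min RT; technique: kinetic calcium fluorescence imaging with Fluo4-AM dye, 2 µM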
MrgX1 ant reconf = human MrgX1 receptor antagonism, re-confirmation screen; shares compounds with MrgX1 antagonist; MrgX1-HEK293, BAM8-22 calcium flux, Fluo-4; stronger effect = lower value; remaining BAM8-22 calcium response % of control (stronger effect = lower value), % at 10 µM; 2,300 tested, 19% active;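 active = remaining agonist calcium response no higher than 100% minus 3 SD of agonist-only control wells, with starting fluorescence near control levels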;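 also: agonist BAM8-22 given at a near maximal EC90 to ECmax level; peak minus minimum fluorescence divided by baseline after agonist addition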
HEK293 Ca flux = MrgX1 antagonist counter-screen hit in parental HEK293 cells; shares compounds with MrgX1 antagonist; Fluo-4 calcium fluorescence, FDSS; fluorescence ratio F(max-min)/F0 at 10 µM; 4,000 tested, 2% active;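 active = duplicate-averaged calcium fluorescence ratio at least three times the standard deviation of buffer wells, a nonspecific response in parental cells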
HEK293 Ca counter = MrgX1 allosteric activator counter-screen hit in parental HEK293 cells; shares compounds with MrgX1 antagonist; fluorescence ratio F(max-min)/F0 at 10 µM; 4,000 tested, 0.4% active; parental HEK293 calcium flux, Fluo-4 fluorescence ratio; stronger effect = higher value; AID 624114;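 active = calcium fluorescence ratio, averaged over duplicates, at least 3 SD of the buffer-well ratio, meaning a nonspecific response in receptor-free cells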;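 also: untransfected parental HEK293 lacking MrgX1 used as counterscreen for MrgX1 allosteric activators; fluorescence change taken during the second addition on a kinetic imager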
HEK293 Ca cntr2 = activity in parental HEK293 cells lacking MrgX1 receptor. Fluo-4 calcium fluorescence (FDSS); stronger effect = higher value. fluorescence ratio F(max-min)/F0 at 10 µM. shares compounds with MrgX1 antagonist. AID 624115. 4,000 tested, 8.7% active;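 active = calcium fluorescence ratio at least three times the spread of buffer wells, meaning a non-specific response in parental cells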
Each line names hits and unclear results; the compound was inactive in the other large screens (follow-up assays come after a bar, where shown). Rows were chosen to be rich in hits. Some 3.5% of all compounds tested hit in one or more screens of this group.

COC(=O)C1CCN(C(=O)C(C)Oc2ccc(Cl)cc2Cl)CC1 (centres undefined)	MrgX1 antagonist -9.9 | MrgX1 ant reconf inactive | HEK293 Ca flux inactive | HEK293 Ca counter inactive | HEK293 Ca cntr2 inactive
O=C(Nc1ccc(-c2ccccc2)cc1)c1ccc2c(c1)S(=O)(=O)c1ccccc1C2=O	MrgX1 antagonist -4.7 | MrgX1 ant reconf inactive | HEK293 Ca flux inactive | HEK293 Ca counter inactive | HEK293 Ca cntr2 inactive
COc1ccccc1NC(=O)N1CCC(NC(=O)C2CCCCC2)CC1	MrgX1 antagonist -8.2 | MrgX1 ant reconf inactive | HEK293 Ca flux inactive | HEK293 Ca counter inactive | HEK293 Ca cntr2 inactive
Cc1ccc(C)c2nc3sc(C(=O)N4CCCc5ccccc54)c(N)c3cc12	MrgX1 antagonist -5.4, RGS4 pot -7 | MrgX1 ant reconf inactive | HEK293 Ca flux inactive | HEK293 Ca counter inactive | HEK293 Ca cntr2 51
Cc1ccc(S(=O)(=O)Nc2cccc(C(=O)NCCCN3CCOCC3)c2)cc1F	none
COc1ccc(NC(=O)c2ccc(F)c(F)c2)c2ccccc12	none
Cc1sc2nc(CSC(C)C(=O)Nc3cc(S(C)(=O)=O)ccc3Cl)[nH]c(=O)c2c1C (centres undefined)	none
Cc1noc(C)c1CSc1ncnc2ccccc12	MrgX1 antagonist -7.7 | MrgX1 ant reconf inactive | HEK293 Ca flux inactive | HEK293 Ca counter inactive | HEK293 Ca cntr2 inactive
Cc1ccc(NC(=O)c2ccc3c(c2)N(CC(=O)NC(C)C)C(=O)C(C)(C)O3)cc1	none
CCN(CC(=O)Nc1c(F)cccc1F)C(=O)COc1cccc2c1OC(C)(C)C2	MrgX1 antagonist -5.4 | MrgX1 ant reconf inactive | HEK293 Ca flux inactive | HEK293 Ca counter inactive | HEK293 Ca cntr2 inactive
COc1ccc(CNc2oc(COc3ccccc3)nc2C#N)cc1	none
COc1ccccc1NC(=O)CN1CCN(CC(=O)Nc2ccc(S(N)(=O)=O)cc2)CC1	MrgX1 antagonist -7.6 | MrgX1 ant reconf inactive | HEK293 Ca flux inactive | HEK293 Ca counter inactive | HEK293 Ca cntr2 inactive
Cc1cccc(C)c1NC(=S)N(CCCN1CCOCC1)Cc1cccnc1	MrgX1 antagonist -4.89 | MrgX1 ant reconf inactive | HEK293 Ca flux inactive | HEK293 Ca counter inactive | HEK293 Ca cntr2 inactive
O=C(NC1CCN(c2ncccn2)CC1)c1ccccc1F	none
COC(=O)C1CSc2[nH]c(=O)sc2C1c1ccccc1 (centres undefined)	MrgX1 antagonist -5.7 | MrgX1 ant reconf inactive | HEK293 Ca flux inactive | HEK293 Ca counter inactive | HEK293 Ca cntr2 inactive
CCOc1cc(/C=C2\C(=N)N3N=C(S(=O)(=O)CC)SC3=NC2=O)ccc1OC(=O)c1ccco1	none
Nc1ccc(C(=O)N/N=C\c2ccc(OC(=O)c3ccccc3Cl)cc2)cc1	none
O=C(Nc1cccc(O)c1)c1cc(S(=O)(=O)N2CCCC2)ccc1Cl	MrgX1 antagonist -5.1 | MrgX1 ant reconf inactive | HEK293 Ca flux inactive | HEK293 Ca counter inactive | HEK293 Ca cntr2 inactive
O=C(Nc1cc(Cl)cc(Cl)c1)c1ccno1	MrgX1 antagonist -4.5 | MrgX1 ant reconf inactive | HEK293 Ca flux inactive | HEK293 Ca counter inactive | HEK293 Ca cntr2 inactive
CN1CCc2c(sc3c2C(=O)NC(c2ccccc2)N3)C1 (centres undefined)	MrgX1 antagonist -9.47 | MrgX1 ant reconf inactive | HEK293 Ca flux inactive | HEK293 Ca counter inactive | HEK293 Ca cntr2 inactive
COC(=O)C1=C(C(=O)OC)[C@@H]2Nc3ccccc3[C@@]23C[C@@H](C(=O)OC)N(C(=O)C2CCC2)C3=N1	none
C=CCSc1nc2sc3c(c2c(=O)[nH]1)CC(C)(CC)OC3 (centres undefined)	none
CCOC(=O)c1ccc(NC(=O)c2ccc(C)c(S(=O)(=O)N3CCOCC3)c2)cc1	MrgX1 antagonist -11 | MrgX1 ant reconf 21% | HEK293 Ca flux inactive | HEK293 Ca counter inactive | HEK293 Ca cntr2 inactive
COC(=O)c1c(N)sc(C(C)=O)c1C	MrgX1 antagonist -8.4 | MrgX1 ant reconf inactive | HEK293 Ca flux inactive | HEK293 Ca counter inactive | HEK293 Ca cntr2 inactive
CCC(=O)N1c2ccc(S(=O)(=O)CCC(=O)N3CCN(c4ccccc4F)CC3)cc2CC1C (centres undefined)	none
NNC(=O)C1=NOC(CNc2ncc(C(F)(F)F)cc2Cl)C1 (centres undefined)	none
COc1cc(SC)ccc1C(=O)Nc1c(C)cccc1C	none
CCc1nnc(NS(=O)(=O)c2ccc(N=Cc3c(C)[nH]n(-c4cccc(Cl)c4)c3=O)cc2)s1	none
CCOC(=O)CCC(=O)O[C@H]1[C@H](O[C@@H]2[C@@H](C)[C@H](O[C@H]3C[C@@](C)(OC)[C@@H](O)[C@H](C)O3)[C@@H](C)C(=O)O[C@H](CC)[C@@](C)(O)[C@H](O)[C@@H](C)C(=O)[C@H](C)C[C@@]2(C)O)O[C@H](C)C[C@@H]1N(C)C	MrgX1 antagonist -11 | MrgX1 ant reconf inactive | HEK293 Ca flux inactive | HEK293 Ca counter inactive | HEK293 Ca cntr2 inactive
O=C(Nc1ccc(S(=O)(=O)NC2=NCCCCC2)cc1)c1ccc(C(F)(F)F)cc1	none
O=[N+]([O-])c1cccc(NC(=S)N2CCc3ccccc32)c1	none
COC(=O)c1ccc(NC(=O)C2C3C=CC(O3)C2C(=O)O)cc1 (centres undefined)	MrgX1 antagonist -8.7 | MrgX1 ant reconf inactive | HEK293 Ca flux inactive | HEK293 Ca counter inactive | HEK293 Ca cntr2 inactive
O=C(O)CCNC(=O)/C(=C\c1ccco1)NC(=O)c1ccco1	none
Cc1c(C(=O)N2CCN(Cc3ccc4c(c3)OCO4)CC2)sc2ncnc(N3CCN(c4ccccc4)CC3)c12	MrgX1 antagonist -10.5 | MrgX1 ant reconf 60.2% | HEK293 Ca flux inactive | HEK293 Ca counter inactive | HEK293 Ca cntr2 inactive
CC(=O)NC1CC2CCCC(C1)N2S(=O)(=O)c1ccccc1 (centres undefined)	MrgX1 antagonist -8.79 | MrgX1 ant reconf inactive | HEK293 Ca flux inactive | HEK293 Ca counter inactive | HEK293 Ca cntr2 inactive
O=C1NC(=O)/C(=C/c2ccc(-c3cccc([N+](=O)[O-])c3)o2)S1	none
O=C(CSc1nnc2c(n1)[nH]c1ccccc12)NCc1ccccc1F	none
Cc1ccc(CNc2cnccn2)cc1	MrgX1 antagonist -6.1 | MrgX1 ant reconf inactive | HEK293 Ca flux inactive | HEK293 Ca counter inactive | HEK293 Ca cntr2 inactive
O=C(CS(=O)(=O)c1c[nH]c2ccccc12)NC1CCCCC1	MrgX1 antagonist -10 | MrgX1 ant reconf inactive | HEK293 Ca flux inactive | HEK293 Ca counter inactive | HEK293 Ca cntr2 inactive
Cc1ccccc1Cc1c(C)nc2ncnn2c1C	MrgX1 antagonist -7.8 | MrgX1 ant reconf inactive | HEK293 Ca flux inactive | HEK293 Ca counter inactive | HEK293 Ca cntr2 inactive
O=C(Nc1ccc2c(c1)OCO2)c1ccc([N+](=O)[O-])cc1[N+](=O)[O-]	none
Nc1nc(F)nc2c1ncn2[C@@H]1O[C@H](CO)[C@@H](O)[C@@H]1O	none
